A word on the Ki: it is a measure of affinity in units of concentration, obtained from inhibition or displacement. A high value points to a looser hold on the target.

In test [1] the target is 5-hydroxytryptamine receptor 2A (Rattus norvegicus, UniProt P14842). Nature of the test: Displacement of [3H]ketanserin from rat brain 5HT2A receptor. Put shortly:
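Rat brain membranes; 0.6 nM [3H]-ketanserin; nonspecific binding with 1 μM methysergide; 8–10 competitor concentrations in triplicate, ≥3 experiments; GF/B filtration, scintillation counting; Ki via Cheng–Prusoff.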

Test [2] concerns the target 5-hydroxytryptamine receptor 7 (Rattus norvegicus, UniProt P32305). Nature of the test: Displacement of [3H]5CT from 5HT7 receptor in Wistar rat hyphalamic membrane. The test is classed as cell membranes. In general terms: In a radioligand displacement assay an active substance lowers the binding of a labelled ligand.
Test [3] concerns the target T1, 5-hydroxytryptamine receptor 1A (Rattus norvegicus, UniProt P19327).
T1 sequence (P19327 whole entry): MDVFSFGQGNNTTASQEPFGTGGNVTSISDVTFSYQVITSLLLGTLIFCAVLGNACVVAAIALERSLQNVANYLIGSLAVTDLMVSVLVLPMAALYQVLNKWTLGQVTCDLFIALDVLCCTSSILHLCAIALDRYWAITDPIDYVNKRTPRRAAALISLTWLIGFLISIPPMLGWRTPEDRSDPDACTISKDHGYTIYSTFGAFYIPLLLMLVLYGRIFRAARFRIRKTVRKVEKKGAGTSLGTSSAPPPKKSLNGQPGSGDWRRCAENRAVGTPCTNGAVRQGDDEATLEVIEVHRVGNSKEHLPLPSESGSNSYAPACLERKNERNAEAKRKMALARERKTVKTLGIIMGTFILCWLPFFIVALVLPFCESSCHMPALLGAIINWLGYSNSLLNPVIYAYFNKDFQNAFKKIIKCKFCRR
Nature of the test: Displacement of [3H]8-OH-DPAT from rat brain 5HT1A receptor. In outline: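 Rat hippocampal membranes; 1 nM [3H]-8-OH-DPAT; nonspecific binding with 10 μM 5-HT; 8–10 competitor concentrations in triplicate, ≥3 experiments; GF/B filtration, ice-cold buffer washes, scintillation counting; Ki by nonlinear regression with Cheng–Prusoff.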

Test [4] relates to Mus musculus. Nature of the test: Locomotor activity in Swiss Albino mouse assessed as number of crossings in 6 mins at 20 mg/kg, ip administered 30 mins before the test. It counts as functional. Conditions: route intraperitoneal. In outline:
(§1)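 Male Albino Swiss mice dosed ip 30 min before test (compound in 1% Tween 80; imipramine in distilled water); individual cages with IR beam sensors, consecutive beam breaks scored as ambulatory counts during first 6 min and over a 30-min session; n = 10/group; mean ± SEM.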

The test system of test [5] is Mus musculus. Nature of the test: Locomotor activity in Swiss Albino mouse assessed as number of crossings in 30 mins at 10 mg/kg, ip administered 30 mins before the test. The following applies: route intraperitoneal. It counts as functional. Put shortly:
as §1

Test [6] concerns Mus musculus. Nature of the test: Antidepressant activity in Swiss Albino mouse assessed as immobility time during final 4 mins of 6 mins session at 10 mg/kg, ip administered 30 mins before the test in forced-swimming test. The test is classed as functional. The following applies: route intraperitoneal. In outline: (§2)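 Male Albino Swiss mice (24-28 g), ip in 1% aqueous Tween 80 suspension (10 mL/kg), 30 min pretest; single glass cylinder (25 cm high, 10 cm diameter), 6 cm water at 23–25 °C for 6 min; immobility (floating, minimal head-keeping movements) timed over final 4 min; n = 9-10/group; mean ± SEM.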

For test [7], the system named is Mus musculus. Nature of the test: Antidepressant activity in Swiss Albino mouse assessed as immobility time during final 4 mins of 6 mins session at 30 mg/kg, ip administered 30 mins before the test in forced-swimming test. The test is classed as functional. Conditions: route intraperitoneal.
In test [8] the test system is Mus musculus. Nature of the test: Locomotor activity in Swiss Albino mouse assessed as number of crossings in 6 mins at 30 mg/kg, ip administered 30 mins before the test. It counts as functional. Conditions: route intraperitoneal. Put shortly:
as §1

In test [9] the test system is Mus musculus. Nature of the test: Locomotor activity in Swiss Albino mouse assessed as number of crossings in 6 mins at 10 mg/kg, ip administered 30 mins before the test. The following applies: route intraperitoneal. The test is classed as functional. Put shortly: as §1
Test [10] deals with Mus musculus. Nature of the test: Antidepressant activity in Swiss Albino mouse assessed as immobility time during final 4 mins of 6 mins session at 20 mg/kg, ip administered 30 mins before the test in forced-swimming test. It counts as functional. The following applies: route intraperitoneal. Put shortly: as §2
Test [11] concerns Mus musculus. Nature of the test: Locomotor activity in Swiss Albino mouse assessed as number of crossings in 30 mins at 30 mg/kg, ip administered 30 mins before the test. It counts as functional. The following applies: route intraperitoneal. In outline:
as §1

In test [12] the test system is Mus musculus. Nature of the test: Effect on compound induced hypothermia in Swiss Albino mouse at 10 mg/kg, ip in presence of 0.1 mg/kg WAY 100635 after 60 mins relative to control. It counts as functional. Put shortly:
(§3)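 Male Albino Swiss mice; WAY 100635 0.1 mg/kg sc (in distilled water) 15 min before ip compound (1% Tween 80); rectal temperature at 30 and 60 min after compound; Δt from basal; n = 8/group; mean ± SEM.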

The test system of test [13] is Mus musculus. Nature of the test: Effect on body temperature in Swiss Albino mouse assessed as decrease at 10 mg/kg, ip after 60 mins relative to initial temperature. The test is classed as functional. The following applies: route intraperitoneal. In outline:
(§4)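 Male Albino Swiss mice (24-28 g) given compound ip in 1% aqueous Tween 80 (10 mL/kg); rectal temperature read at 30, 60, 90 and 120 min post-dose; Δt versus basal temperature taken at start (initial ~36.0 °C); n = 8/group; mean ± SEM.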

Test [14] concerns Mus musculus. Nature of the test: Decrease in body temperature in Swiss Albino mouse at 5 mg/kg, ip administered 30 mins before the test measured after 90 mins relative to control. The test is classed as functional. The following applies: route intraperitoneal. In outline: as §4
The test system of test [15] is Mus musculus. Nature of the test: Effect on body temperature in Swiss Albino mouse assessed as decrease at 10 mg/kg, ip after 120 mins relative to initial temperature. It counts as functional. Conditions: route intraperitoneal. Put shortly: as §4
The subject of test [16] is Mus musculus. Nature of the test: Decrease in body temperature in Swiss Albino mouse at 5 mg/kg, ip administered 30 mins before the test measured after 60 mins relative to control. The test is classed as functional. Conditions: route intraperitoneal. Put shortly: as §4
The subject of test [17] is Mus musculus. Nature of the test: Effect on body temperature in Swiss Albino mouse assessed as decrease at 10 mg/kg, ip after 90 mins relative to initial temperature. Conditions: route intraperitoneal. It counts as functional. In outline: as §4
Test [18] has as its system Mus musculus. Nature of the test: Effect on body temperature in Swiss Albino mouse assessed as decrease at 10 mg/kg, ip after 30 mins relative to initial temperature. The test is classed as functional. The following applies: route intraperitoneal. In outline: as §4
Test [19] has as its system Mus musculus. Nature of the test: Effect on compound induced hypothermia in Swiss Albino mouse at 10 mg/kg, ip in presence of 0.1 mg/kg WAY 100635 after 30 mins relative to control. The test is classed as functional. Put shortly:
as §3

Test [20] has as its system Mus musculus. Nature of the test: Decrease in body temperature in Swiss Albino mouse at 5 mg/kg, ip administered 30 mins before the test measured after 120 mins relative to control. The test is classed as functional. The following applies: route intraperitoneal. Put shortly: as §4
The test system of test [21] is Mus musculus. Nature of the test: Decrease in body temperature in Swiss Albino mouse at 5 mg/kg, ip administered 30 mins before the test measured after 30 mins relative to control. It counts as functional. Conditions: route intraperitoneal. In outline:
as §4

Sequence of 5-hydroxytryptamine receptor 2A (P14842 whole entry): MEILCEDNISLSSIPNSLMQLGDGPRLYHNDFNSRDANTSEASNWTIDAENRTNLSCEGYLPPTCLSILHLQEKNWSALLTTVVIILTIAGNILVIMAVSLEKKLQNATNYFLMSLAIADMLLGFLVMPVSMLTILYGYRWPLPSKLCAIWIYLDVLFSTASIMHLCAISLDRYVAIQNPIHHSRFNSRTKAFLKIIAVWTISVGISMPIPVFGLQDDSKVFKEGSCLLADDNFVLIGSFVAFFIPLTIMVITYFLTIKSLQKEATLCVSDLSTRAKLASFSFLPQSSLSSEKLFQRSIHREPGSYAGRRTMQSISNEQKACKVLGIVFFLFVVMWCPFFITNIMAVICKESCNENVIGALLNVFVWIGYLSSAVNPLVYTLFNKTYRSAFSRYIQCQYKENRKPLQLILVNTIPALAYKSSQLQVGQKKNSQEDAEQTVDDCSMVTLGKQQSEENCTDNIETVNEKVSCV
Sequence of 5-hydroxytryptamine receptor 7 (P32305 whole entry): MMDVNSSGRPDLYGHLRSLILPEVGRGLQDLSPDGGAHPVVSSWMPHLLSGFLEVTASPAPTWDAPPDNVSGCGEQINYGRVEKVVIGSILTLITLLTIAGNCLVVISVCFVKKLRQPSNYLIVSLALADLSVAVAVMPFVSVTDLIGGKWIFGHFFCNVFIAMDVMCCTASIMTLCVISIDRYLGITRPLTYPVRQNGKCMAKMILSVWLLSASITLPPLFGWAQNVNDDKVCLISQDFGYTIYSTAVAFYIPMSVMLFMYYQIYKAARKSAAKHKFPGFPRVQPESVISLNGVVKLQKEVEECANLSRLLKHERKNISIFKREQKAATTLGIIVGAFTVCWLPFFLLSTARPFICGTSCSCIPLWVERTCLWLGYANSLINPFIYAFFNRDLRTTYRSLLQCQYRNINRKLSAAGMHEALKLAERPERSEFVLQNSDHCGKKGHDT

For the compound `Cn1c(=O)c2c([nH]c(=O)n2CCCCN2CCN(c3ccccc3)CC2)n(C)c1=O`, the Ki in [1] is 560 nM; in test [2], 1820 nM; in test [3], 1500 nM.

For the compound `Cn1c(=O)c2c([nH]c(=O)n2CCCN2CCc3ccccc3C2)n(C)c1=O`, the Ki was found to be 7960 nM in [1], 16500 nM in test [2] and 6320 nM in test [3].

`CCCOc1nc2c(c(=O)n(C)c(=O)n2C)n1CCCCN1CCc2ccccc2C1`: the Ki was determined as 920 nM in [1], 57 nM in [2] and 332 nM in test [3].

Regarding `CCOc1nc2c(c(=O)n(C)c(=O)n2C)n1CCCN1CCN(c2cccc(Cl)c2)CC1`, the Ki in test [1] was 23 nM; in test [2] it was 130 nM; in test [3] it was 190 nM.

In the case of `CCCOc1nc2c(c(=O)n(C)c(=O)n2C)n1CCCN1CCc2ccccc2C1`, the Ki came to 2610 nM in [1], 4400 nM in test [2] and 1010 nM in [3].

Regarding `Cn1c(=O)c2c([nH]c(=O)n2CCCN2CCN(c3cccc(Cl)c3)CC2)n(C)c1=O`, the Ki in [1] was found to be 58 nM; in test [2] it was 1880 nM; in [3], 1110 nM.

Regarding `CCOc1nc2c(c(=O)n(C)c(=O)n2C)n1CCCN1CCN(c2ccccc2OC)CC1`, the inhibition constant (Ki) in [1] came out at 980 nM; in test [2], 410 nM; in test [3] it was 83 nM.

In the case of `CCCOc1nc2c(c(=O)n(C)c(=O)n2C)n1CCCN1CCN(c2ccccc2OC)CC1`, the values for the Ki in [1], in [2] and in test [3] were 540 nM, 328 nM and 314 nM, respectively.

With `CCCOc1nc2c(c(=O)n(C)c(=O)n2C)n1CCCN1CCN(c2ccccc2)CC1`, the Ki in test [1] worked out at 51 nM; in test [2], 980 nM; in [3] it was 800 nM.

`CCOc1nc2c(c(=O)n(C)c(=O)n2C)n1CCCCN1CCN(c2ccccc2)CC1`: the values for the Ki in test [1], in test [2] and in [3] were 131 nM, 197 nM and 67 nM, respectively.

With `CCOc1nc2c(c(=O)n(C)c(=O)n2C)n1CCCCN1CCN(c2cccc(Cl)c2)CC1`, the Ki turned out to be 15 nM in test [1], 51 nM in [2] and 12 nM in [3].

In the case of `CN(C)CCCN1c2ccccc2CCc2ccccc21` [IMIPRAMINE], the Activity in test [4] came to 314.9; in [5], 877; in test [6], 149.1 s; in test [7] it was 76.4 s; in test [8] it was 300.9; in test [9] it was 338. The Activity in test [10] is given as 107.8 s; in [11], 602.3.

On to `Cn1c(=O)c2c([nH]c(=O)n2CCCCN2CCN(c3cccc(Cl)c3)CC2)n(C)c1=O`, for which the results for the Ki in test [1], in test [2] and in [3] were 60 nM, 3670 nM and 260 nM, respectively.

Turning to `CCCOc1nc2c(c(=O)n(C)c(=O)n2C)n1CCCCN1CCN(c2cccc(Cl)c2)CC1`, the Ki in [1] turned out to be 28 nM; in test [2], 125 nM; in test [3] it was 15 nM. Further, the Activity in test [12] was -0.9 °C; in test [13] it was -1.1 °C; in test [14] it was -0.6 °C; in test [15], -1.1 °C; in test [16] it was -0.6 °C; in test [17], -1.1 °C. Moreover, the Activity is -1.7 °C in test [18], -1.4 °C in test [19], -0.2 °C in test [20] and -0.7 °C in test [21].

`CCCOc1nc2c(c(=O)n(C)c(=O)n2C)n1CCCCN1CCN(c2ccccc2)CC1`: the Ki in [1] was found to be 57 nM; in [2] it was 680 nM; in [3] it was 130 nM.

For the compound `CCOc1nc2c(c(=O)n(C)c(=O)n2C)n1CCCN1CCc2ccccc2C1`, the Ki was 590 nM in test [1], 5750 nM in [2] and 1070 nM in test [3].

`CCCOc1nc2c(c(=O)n(C)c(=O)n2C)n1CCCCN1CCN(c2ccccc2OC)CC1`: the Ki amounted to 150 nM in [1], 160 nM in [2] and 19 nM in test [3].

As for `CCCOc1nc2c(c(=O)n(C)c(=O)n2C)n1CCCN1CCN(c2cccc(Cl)c2)CC1`, the Ki in test [1] was 25 nM; in test [2] it was 267 nM; in test [3] it was 288 nM.

Take `Cn1c(=O)c2c([nH]c(=O)n2CCCN2CCN(c3ccccc3)CC2)n(C)c1=O`: the Ki in test [1] was found to be 230 nM; in test [2], 13900 nM; in test [3] it was 4210 nM.

As for `CCOc1nc2c(c(=O)n(C)c(=O)n2C)n1CCCCN1CCc2ccccc2C1`, the values for the Ki in test [1], in [2] and in test [3] were 1930 nM, 83 nM and 430 nM, respectively.

For the compound `CCOc1nc2c(c(=O)n(C)c(=O)n2C)n1CCCN1CCN(c2ccccc2)CC1`, the Ki in test [1] is 176 nM; in test [2], 477 nM; in test [3], 1300 nM.

The record behind these values is ChEMBL document CHEMBL1143707, “7-Arylpiperazinylalkyl and 7-tetrahydroisoquinolinylalkyl derivatives of 8-alkoxy-purine-2,6-dione and some of their purine-2,6,8-trione analogs as 5-HT(1A), 5-HT(2A), and 5-HT(7) serotonin receptor ligands” (Bioorg Med Chem, 2007).
